From ChEMBL document CHEMBL1149793, “1,8-Naphthyridines VI. Synthesis and anti-inflammatory activity of 5-(alkylamino)-N,N-diethyl[1,2,4]triazolo[4,3-a][1,8]naphthyridine-6-carboxamides with a new substitution pattern on the triazole ring” (2008)

How the values were obtained:
Type in all cases: functional
Rattus norvegicus [1] = assay: Antiinflammatory activity against carrageenan-induced edema in Sprague-Dawley rat at 25 mg/kg, po
Procedure, shortened: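 Oral gavage dosing as a homogenized suspension in 0.5% carboxymethylcellulose (1 mL/100 g); controls got vehicle; indomethacin 6 mg/kg p.o. positive control. After 60 min, 0.1 mL 1% carrageenan in saline injected into the right hind plantar surface. Paw volume read by water displacement to the lateral malleolus at injection and 2 h later; the difference is edema. % inhibition vs controls; Student's t-test.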

Mus musculus = assay: Analgesic activity against acetic acid-induced writhing in mouse at 3.12 mg/kg
Rattus norvegicus [2] = assay: Antiinflammatory activity against carrageenan-induced edema in Sprague-Dawley rat at 200 mg/kg, po
Procedure, shortened: (§1)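 Rats were dosed orally by gastric intubation with a homogenized suspension in 0.5% carboxymethylcellulose (1 mL/100 g); controls received vehicle alone. After 60 min, 0.1 mL of 1% carrageenan in saline was injected into the plantar surface of the right hind paw. Paw volume was measured by water displacement at injection and 2 h later. Edema was taken as the difference, with % inhibition versus controls (mean ± SD, Student's t-test).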

Rattus norvegicus [3] = assay: Antiinflammatory activity against carrageenan-induced edema in Sprague-Dawley rat at 100 mg/kg, po; procedure, shortened: as §1
Rattus norvegicus [4] = assay: Antiinflammatory activity against carrageenan-induced edema in Sprague-Dawley rat at 50 mg/kg, po; procedure, shortened: as §1
Rattus norvegicus [5] = assay: Antiinflammatory activity against carrageenan-induced edema in Sprague-Dawley rat at 6 mg/kg, po; procedure, shortened: as §1

Row | Structure (SMILES) | inhibition in vivo at 200 mg/kg (Rattus norvegicus [2]) [%] | further results
1 | CCN(CC)C(=O)c1c(NCC(C)C)c2cccnc2n2c(C(C)C)nnc12 |  | inhibition in vivo at 25 mg/kg (Rattus norvegicus [1]): 61%
2 | CCN(CC)C(=O)c1c(N2CCN(C)CC2)c2cccnc2n2c(C(C)C)nnc12 |  | Activity (Mus musculus): 85%
3 | CCc1nnc2c(C(=O)N(CC)CC)c(N(CC)C(=O)c3cccnc3)c3cccnc3n12 | 51 | inhibition in vivo at 100 mg/kg (Rattus norvegicus [3]): 31%
4 | CCN(CC)C(=O)c1c(N(CC(C)C)C(C)=O)c2cccnc2n2c(C(C)C)nnc12 | 5 | 
5 | CCOC(=O)Cc1nnc2c(C(=O)N(CC)CC)c(NCC(C)C)c3cccnc3n12 | 65 | inhibition in vivo at 50 mg/kg (Rattus norvegicus [4]): 21%; inhibition in vivo at 100 mg/kg (Rattus norvegicus [3]): 35%
6 | CCN(CC)C(=O)c1c(NCC(C)C)c2cccnc2n2c(C(=O)N(CC)CC)nnc12 | 60 | inhibition in vivo at 100 mg/kg (Rattus norvegicus [3]): 30%
7 | CCCN(CCC)C(=O)c1nnc2c(C(=O)N(CC)CC)c(NCC(C)C)c3cccnc3n12 | 35 | 
8 | CCCCNc1c(C(=O)N(CC)CC)c2nnc(CC(=O)NCC(C)C)n2c2ncccc12 | 0 | 
9 | CCN(CC)C(=O)c1c(NCC(C)C)c2cccnc2n2c(CC(=O)Nc3nccs3)nnc12 | 18 | 
10 | CCOC(=O)C(C)c1nnc2c(C(=O)N(CC)CC)c(NCC(C)C)c3cccnc3n12 (stereo not given) | 12 | 
11 | CCN(CC)C(=O)c1c(NCC(C)C)c2cccnc2n2c(CC(=O)NCC(C)C)nnc12 | 18 | 
12 | CCOC(=O)c1nnc2c(C(=O)N(CC)CC)c(NCC(C)C)c3cccnc3n12 | 20 | 
13 | CCNc1c(C(=O)N(CC)CC)c2nnc(C(C)C)n2c2ncccc12 |  | inhibition in vivo at 25 mg/kg (Rattus norvegicus [1]): 61%
14 | CCN(CC)C(=O)c1c(Cl)c2cccnc2n2c(C(=O)N(C(C)C)C(C)C)nnc12 | 30 | 
15 | CCNc1c(C(=O)N(CC)CC)c2nnc(CC(=O)OCC)n2c2ncccc12 | 0 | 
16 | COc1ccc2c(c1)c(CC(=O)O)c(C)n2C(=O)c1ccc(Cl)cc1 [INDOMETHACIN] |  | inhibition in vivo at 6 mg/kg (Rattus norvegicus [5]): 92%
